Results published in ChEMBL document CHEMBL3425408, “Design, synthesis, in vitro, and in vivo anticancer and antiangiogenic activity of novel 3-arylaminobenzofuran derivatives targeting the colchicine site on tubulin” (J Med Chem, 2015).
Active and inactive are the calls of the source. No cut-off for these calls is given here.

Columns and labels:
Mus musculus = assay: In vivo antitumor activity against mouse BNL 1ME A.7R.1 cells allografted in Balb/c mouse assessed as reduction in tumor growth at 5 mg/kg, ip up to 8 days relative to vehicle treated control; type: functional, organism-based; design: dose 5 mg/kg
Summary of the method: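 Male Balb/c mice, 8 weeks old, received 10^7 BNL 1ME A.7R.1 cells in 200 μL PBS subcutaneously in the dorsal region. Mice were randomised into groups of 5 and dosed ip daily from day 2. Vehicle was 0.9% NaCl with 5% PEG 400 and 0.5% Tween 80, at 7 μL/g. Tumours were measured daily by caliper for 7 days; V = AB²/2.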

HUVEC = assay: Cytotoxicity against human HUVEC cells after 72 hrs by MTT assay; type: cell-based
Summary of the method: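 HUVECs were isolated from umbilical cord veins, kept in M200 with low-serum growth supplement and used at passages 1–6. […] Mean ± SEM of three separate experiments.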

MDA-MB-231 = assay: Cytotoxicity against human MDA-MB-231 cells after 72 hrs by MTT assay; type: functional, cell-based; conditions: MDA-MB-231, 72 h
[1] = Antiproliferative activity against human HL60 cells after 72 hrs by (3-(4,5-dimethylthiazol-2-yl)-2,5-diphenyltetrazolium bromide test; type: functional, cell-based; conditions: HL-60, 72 h
Summary of the method: (§1)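 Jurkat, RS4;11 and HL-60 cells grown in RPMI-1640; MCF-7, A549, HeLa and HT-29 cells grown in DMEM; both media with 10% FBS and penicillin/streptomycin. 8 × 10^3 cells per well were preincubated 18 h at 37 °C, 5% CO2, then exposed 72 h to a concentration range (DMSO ≤0.25%). Read-out was MTT; IC50 was taken against cells given the maximum DMSO. Mean ± SE of at least three experiments.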

[2] = Antiproliferative activity against human RS4:11 cells after 72 hrs by (3-(4,5-dimethylthiazol-2-yl)-2,5-diphenyltetrazolium bromide test; type: functional, cell-based; conditions: RS4-11, 72 h; summary of the method: as §1
HeLa = assay: Antiproliferative activity against human HeLa cells after 72 hrs by (3-(4,5-dimethylthiazol-2-yl)-2,5-diphenyltetrazolium bromide test; type: functional, cell-based
A549 = assay: Antiproliferative activity against human A549 cells after 72 hrs by (3-(4,5-dimethylthiazol-2-yl)-2,5-diphenyltetrazolium bromide test; type: functional, cell-based; conditions: A549, 72 h
MCF7 = assay: Antiproliferative activity against human MCF7 cells after 72 hrs by (3-(4,5-dimethylthiazol-2-yl)-2,5-diphenyltetrazolium bromide test; type: functional, cell-based; conditions: MCF7, 72 h
HT-29 = assay: Antiproliferative activity against human HT-29 cells after 72 hrs by (3-(4,5-dimethylthiazol-2-yl)-2,5-diphenyltetrazolium bromide test; type: functional, cell-based; conditions: HT-29, 72 h
Jurkat = assay: Antiproliferative activity against human Jurkat cells after 72 hrs by (3-(4,5-dimethylthiazol-2-yl)-2,5-diphenyltetrazolium bromide test; type: functional, cell-based; summary of the method: as §1
Tubulin = Tubulin (Bos taurus, UniProt Q6B856+Q862L2+Q862F3); assay: Inhibition of bovine brain tubulin assembly after 20 mins incubation by spectrophotometric analysis
Summary of the method: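 Bovine brain tubulin (10 μM) was preincubated with varying compound concentrations in glutamate buffer at 30 °C, then chilled to 0 °C. GTP was added to 0.4 mM final and the mixture warmed to 30 °C in cuvettes.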

| Compound | inhibition (Mus musculus) | IC50 (HUVEC) [nM] | IC50 (MDA-MB-231) [nM] | IC50 [1] [nM] | IC50 [2] [nM] | IC50 (HeLa) [nM] | IC50 (A549) [nM] | IC50 (MCF7) [nM] | IC50 (HT-29) [nM] | IC50 (Jurkat) [nM] | IC50 (Tubulin) [nM] |
| --- | --- | --- | --- | --- | --- | --- | --- | --- | --- | --- | --- |
| COc1ccc(/C=C\c2cc(OC)c(OC)c(OC)c2)cc1OP(=O)(O)O | Active |  |  |  |  |  |  |  |  |  |  |
| COC(=O)c1oc2c(O)c(OC)ccc2c1C(=O)c1cc(OC)c(OC)c(OC)c1 |  | 1 | 1 |  |  |  |  |  |  |  |  |
| COC(=O)c1oc2cccc(OC)c2c1Nc1cc(OC)c(OC)c(OC)c1 |  |  |  | > 10000 | > 10000 | > 10000 | > 10000 | > 10000 | > 10000 | > 10000 |  |
| COC(=O)c1oc2ccccc2c1Nc1cc(OC)c(OC)c(OC)c1 |  |  |  | 4400 | 430 | 260 | 5280 | 7800 | 930 | 4100 |  |
| CCOC(=O)c1oc2cccc(OC)c2c1Nc1cc(OC)c(OC)c(OC)c1 |  |  |  | > 10000 | > 10000 | > 10000 | > 10000 | > 10000 | > 10000 | > 10000 |  |
| CCOc1cccc2c(Nc3cc(OC)c(OC)c(OC)c3)c(C(=O)OC)oc12 |  |  |  | 4200 | 400 | 2530 | 8900 | > 10000 | 3200 | 3700 |  |
| CCOC(=O)c1oc2ccccc2c1Nc1cc(OC)c(OC)c(OC)c1 |  |  |  | 2500 | 300 | 1330 | 5470 | 6600 | 1600 | 180 |  |
| COC(=O)c1oc2ccc(OC)cc2c1Nc1cc(OC)c(OC)c(OC)c1 |  |  |  | 470 | 39 | 250 | 1570 | 7900 | 240 | 210 | 7500 |
| COC(=O)c1oc2c(OC)cccc2c1Nc1cc(OC)c(OC)c(OC)c1 |  |  |  | 320 | 1 | 130 | 1270 | 520 | 290 | 30 | 7600 |
| CCOC(=O)c1oc2c(OCC)cccc2c1Nc1cc(OC)c(OC)c(OC)c1 |  |  |  | 5500 | 3000 | 3280 | 7250 | > 10000 | 5300 | 9100 |  |
| CCOC(=O)c1oc2ccc(OC)cc2c1Nc1cc(OC)c(OC)c(OC)c1 |  |  |  | 3400 | 190 | 1260 | 8900 | 2900 | 1400 | 2300 |  |
| CCOC(=O)c1oc2c(OC)cccc2c1Nc1cc(OC)c(OC)c(OC)c1 |  |  |  | 590 | 230 | 270 | 1100 | 2100 | 110 | 290 | 6400 |
| COc1ccc(/C=C\c2cc(OC)c(OC)c(OC)c2)cc1O [COMBRETASTATIN A4] |  |  |  | 1 | 0.8 |  |  |  |  |  |  |
